A word on the inhibition: it is the drop in the measured response relative to a control, in per cent.

Unmarked numbers belong to inactive results. The list shows a part of the results. Active and inactive are the calls of the source. Unless noted, no stated cut-off is given here; in the data, active means inhibition above about 36%; inactive means the rest.

The values below come from PubChem BioAssay.

A short description of experiment [1]: StAR promoter reporter inhibitors, counter-screen for LRH-1 inverse agonist project, cell-based, luminescence, high throughput (AID 651611; in the data active means inhibition above about 28%). The conditions noted are these: StAR promoter luciferase reporter counterscreen, at 3.6 µM, stronger effect = higher value. Background: A counterscreen serves to expose hits that act by an unwanted route or on another target.
The target in experiment [2] is Nuclear receptor subfamily 5 group A member 2 (Homo sapiens) (UniProt O00482). The experiment is described as follows: LRH-1 (NR5A2) inverse agonists, retest, confirmation, cell-based, luminescence (AID 651613; in the data active means inhibition above about 42%;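 further: HEK293T cells co-transfected with LRH-1 and StAR promoter luciferase reporter; 0% = vehicle wells and 100% = parental cells lacking receptor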). The conditions noted are these: cell-based LRH-1 luciferase reporter, inverse agonism; at 3.6 µM; stronger effect = higher value. In general terms: In a reporter assay the amount or activity of a reporter protein is the signal.
Chain of Nuclear receptor subfamily 5 group A member 2 (Homo sapiens) (O00482 whole entry, looked up): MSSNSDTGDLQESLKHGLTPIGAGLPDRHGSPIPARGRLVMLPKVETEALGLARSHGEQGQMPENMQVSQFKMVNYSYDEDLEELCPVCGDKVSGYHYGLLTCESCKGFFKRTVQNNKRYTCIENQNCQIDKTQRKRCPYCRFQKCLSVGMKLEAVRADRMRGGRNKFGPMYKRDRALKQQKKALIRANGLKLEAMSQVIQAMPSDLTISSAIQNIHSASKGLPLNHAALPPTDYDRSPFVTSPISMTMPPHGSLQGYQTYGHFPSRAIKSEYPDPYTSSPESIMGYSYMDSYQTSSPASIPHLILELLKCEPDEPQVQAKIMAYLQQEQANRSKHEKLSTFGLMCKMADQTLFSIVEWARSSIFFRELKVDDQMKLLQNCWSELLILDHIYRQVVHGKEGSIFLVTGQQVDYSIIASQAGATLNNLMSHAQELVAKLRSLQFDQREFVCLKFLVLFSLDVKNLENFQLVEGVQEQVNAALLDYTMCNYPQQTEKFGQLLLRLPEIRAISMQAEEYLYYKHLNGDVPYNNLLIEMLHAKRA

For experiment [3], the target named is Steroidogenic factor 1 (Homo sapiens) (UniProt Q13285). The experiment can be described thus: SF1 (NR5A1) inverse agonists, counter-screen for LRH-1 inverse agonist project, cell-based, luminescence, high throughput (AID 651614; in the data active means inhibition above about 44%;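 further: cells cotransfected with StAR promoter reporter and SF1 expression vector; 0% = vehicle on cells with receptor and 100% = vehicle on cells lacking receptor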). The conditions noted are these: cell-based SF1 luciferase reporter, at 3.6 µM, stronger effect = higher value.
Chain of Steroidogenic factor 1 (Homo sapiens) (Q13285 whole entry, looked up, the tested form may be a part): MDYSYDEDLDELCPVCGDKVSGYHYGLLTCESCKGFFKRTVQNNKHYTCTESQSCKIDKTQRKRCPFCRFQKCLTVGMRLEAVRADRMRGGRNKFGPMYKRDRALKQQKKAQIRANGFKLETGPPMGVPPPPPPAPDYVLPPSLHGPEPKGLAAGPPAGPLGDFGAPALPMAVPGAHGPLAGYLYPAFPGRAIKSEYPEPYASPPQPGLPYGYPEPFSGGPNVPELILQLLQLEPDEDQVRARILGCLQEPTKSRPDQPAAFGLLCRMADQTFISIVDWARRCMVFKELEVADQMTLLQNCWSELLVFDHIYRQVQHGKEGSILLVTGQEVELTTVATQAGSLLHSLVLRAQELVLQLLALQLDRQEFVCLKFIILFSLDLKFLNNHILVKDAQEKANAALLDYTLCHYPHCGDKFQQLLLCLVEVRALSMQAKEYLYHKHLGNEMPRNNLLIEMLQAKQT
A short description of experiment [4]: VP16 transactivation reporter inhibitors, counter-screen for LRH-1 inverse agonist project, cell-based, luminescence, high throughput (AID 651615; in the data active means inhibition above about 33%). Particulars: Gal4-VP16 luciferase reporter cells, at 3.6 µM, stronger effect = higher value.
Experiment [5] concerns transactivating tegument protein VP16 (Human herpesvirus 1). The experiment is described as follows: VP16 transactivation reporter inhibitors, counter-screen for SRC2 inhibitor project, cell-based, luminescence, single concentration (AID 652007). Particulars: cell-based VP16 transactivation luciferase reporter, at 8.9 µM, stronger effect = higher value.
Experiment [6] deals with Nuclear receptor coactivator 2 (Homo sapiens) (UniProt Q15596). The experiment is described as follows: SRC2 coactivator transcriptional activity inhibitors, confirmation, cell-based, luminescence, HEK293, triplicate (AID 652008;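 active means mean inhibition above 46.5%, the solvent-only control mean plus 3 SD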;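 further: 0% = DMSO-treated cells and 100% = Gossypol at 36 µM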). Particulars: HEK293 GAL4-SRC2 luciferase reporter, at 8.9 µM, stronger effect = higher value.
Chain of Nuclear receptor coactivator 2 (Homo sapiens) (Q15596 whole entry, looked up, the tested form may be a part): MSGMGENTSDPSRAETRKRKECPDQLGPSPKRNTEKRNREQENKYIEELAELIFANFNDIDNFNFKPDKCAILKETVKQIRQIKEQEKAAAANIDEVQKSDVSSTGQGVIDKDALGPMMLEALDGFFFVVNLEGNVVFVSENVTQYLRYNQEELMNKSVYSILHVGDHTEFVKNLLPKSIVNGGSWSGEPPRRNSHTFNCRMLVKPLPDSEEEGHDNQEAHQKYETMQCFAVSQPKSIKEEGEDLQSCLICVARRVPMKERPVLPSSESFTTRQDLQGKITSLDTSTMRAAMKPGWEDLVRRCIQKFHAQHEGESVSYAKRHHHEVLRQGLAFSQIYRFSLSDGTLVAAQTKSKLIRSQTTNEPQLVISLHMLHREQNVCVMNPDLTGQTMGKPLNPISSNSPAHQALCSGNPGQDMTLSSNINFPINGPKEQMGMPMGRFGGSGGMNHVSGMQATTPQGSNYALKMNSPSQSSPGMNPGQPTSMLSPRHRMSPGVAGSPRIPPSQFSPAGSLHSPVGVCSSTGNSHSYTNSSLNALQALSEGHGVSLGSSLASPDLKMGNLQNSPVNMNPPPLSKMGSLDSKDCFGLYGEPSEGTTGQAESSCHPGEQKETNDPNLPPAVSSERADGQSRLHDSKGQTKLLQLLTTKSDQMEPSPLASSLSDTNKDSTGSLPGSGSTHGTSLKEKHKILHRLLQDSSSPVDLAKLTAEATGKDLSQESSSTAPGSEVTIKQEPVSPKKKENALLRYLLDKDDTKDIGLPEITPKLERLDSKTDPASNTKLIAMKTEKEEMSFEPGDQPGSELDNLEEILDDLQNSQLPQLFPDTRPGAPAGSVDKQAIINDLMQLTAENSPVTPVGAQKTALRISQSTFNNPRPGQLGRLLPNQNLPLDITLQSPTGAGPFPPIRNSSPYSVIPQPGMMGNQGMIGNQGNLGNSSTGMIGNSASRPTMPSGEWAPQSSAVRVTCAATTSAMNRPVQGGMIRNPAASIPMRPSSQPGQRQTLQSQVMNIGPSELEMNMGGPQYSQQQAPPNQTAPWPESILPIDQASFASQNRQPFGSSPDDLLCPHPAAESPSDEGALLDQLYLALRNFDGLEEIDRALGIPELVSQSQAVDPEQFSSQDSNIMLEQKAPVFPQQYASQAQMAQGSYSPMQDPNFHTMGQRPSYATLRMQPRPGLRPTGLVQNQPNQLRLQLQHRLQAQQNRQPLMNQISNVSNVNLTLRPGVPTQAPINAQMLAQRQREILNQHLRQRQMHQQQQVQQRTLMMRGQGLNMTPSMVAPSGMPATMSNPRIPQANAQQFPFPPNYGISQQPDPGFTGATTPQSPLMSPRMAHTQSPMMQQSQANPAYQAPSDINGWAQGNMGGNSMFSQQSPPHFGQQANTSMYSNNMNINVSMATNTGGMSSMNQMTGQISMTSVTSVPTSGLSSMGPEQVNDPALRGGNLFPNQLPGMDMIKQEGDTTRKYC
Experiment [7] concerns the target Oxysterols receptor LXR-beta (Homo sapiens) (UniProt P55055). The experiment is described as follows: LXR agonists, Gal4 luciferase reporter, confirmation, counter-screen for hcDAF-12 agonist project, cell-based, luminescence, HEK293, H. contortus campaign (AID 743027;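 active means mean percent activation of the reporter above a cutoff set as the average over tested compounds plus their standard deviation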). Particulars: HEK293 Gal4-LXR tk-luc reporter, 24 h, at 6.8 µM, stronger effect = higher value, normalized: DMSO 0%, positive control 100%. The procedure, abridged: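 Assay system: HEK293 Gal4-LXR luciferase reporter cells; schedule: one-day compound treatment at 37 °C; signal: One-Glo luciferase luminescence; control set: DMSO and positive control; replicates: triplicate wells per compound; doses: 6.8 µM single dose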

The test system of experiment [8] is Nuclear hormone receptor DAF-12 (Haemonchus contortus). The experiment can be described thus: H. contortus DAF-12 receptor agonists, confirmation, cell-based, luminescence, HEK293, lit1-tk-luc, triplicate (AID 743032;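 active means mean activation across triplicate tests above the threshold derived from the earlier primary screen, cut at about 5.5% in these data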;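 further: 0% = DMSO only wells and 100% = 3 µM Δ7-dafachronic acid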). Particulars: HEK293 hcDAF-12 lit1-tk-luc reporter, at 6.8 µM, stronger effect = higher value.

Chain of Oxysterols receptor LXR-beta (Homo sapiens) (P55055 whole entry, looked up, the tested form may be a part): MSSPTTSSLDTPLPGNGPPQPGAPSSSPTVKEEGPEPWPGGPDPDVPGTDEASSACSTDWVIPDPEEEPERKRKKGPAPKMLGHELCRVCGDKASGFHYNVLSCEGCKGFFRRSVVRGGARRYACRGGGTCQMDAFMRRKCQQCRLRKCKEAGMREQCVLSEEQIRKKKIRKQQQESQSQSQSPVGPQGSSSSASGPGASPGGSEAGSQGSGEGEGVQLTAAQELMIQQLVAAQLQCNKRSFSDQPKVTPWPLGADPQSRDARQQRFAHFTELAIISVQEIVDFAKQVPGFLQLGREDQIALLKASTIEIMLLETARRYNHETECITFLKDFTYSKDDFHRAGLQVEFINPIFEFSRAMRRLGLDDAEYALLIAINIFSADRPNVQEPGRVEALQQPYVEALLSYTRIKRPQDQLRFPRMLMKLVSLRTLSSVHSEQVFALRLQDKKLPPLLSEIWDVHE

For `COC(=O)C(C)Oc1cc(C)cc2oc(=O)c3c(c12)CCCC3` (stereo not given), the inhibition is 14.4% in experiment [1], 63.3% (active) in experiment [2], 55.9% (active) in experiment [3] and -29.8% in experiment [4].

On to `Cc1cc(OCC(=O)OC(C)C)c2c3c(c(=O)oc2c1)CCCC3`, for which the inhibition is 14.7% in experiment [1], 57.9% (active) in experiment [2], 54.9% (active) in experiment [3] and -9.99% in experiment [4].

For the compound `CC1OC(OC2C=C3CCC4C(CCC5(C)C(c6ccc(=O)oc6)CCC45O)C3(C)CC2)C(O)C(OC2OC(CO)C(O)C(O)C2O)C1O` (stereo not given), the inhibition in experiment [1] is 95.6% (active); in experiment [2], 110% (active); in experiment [3] it was 97.2% (active); in experiment [4] it was 94.4% (active); in experiment [5], 63.6% (active); in experiment [6], 48.1% (active).

On to `COC(=O)C1=C(c2ccc(-c3ccccc3)c(F)c2)C[C@@H]2CC[C@H]1N2C(=O)NCc1ccc(F)cc1`, for which the inhibition in experiment [5] is -5.9%; in experiment [6], 2.93%.

On to `CCOC(=O)C1(CCc2ccccc2)CCN(Cc2cccc3cnccc23)CC1`, for which the inhibition in experiment [5] was 10.4%; in experiment [6] it was 9.69%.

Turning to `C[C@@H]1O[C@@H](O[C@@H]2C=C3CC[C@@H]4C(CC[C@]5(C)[C@@H](c6ccc(=O)oc6)CC[C@]45O)[C@@]3(C)CC2)[C@H](O)[C@H](O)[C@H]1O` (stereo not given in full), the inhibition in experiment [1] is 97.1% (active); in experiment [2] it was 111% (active); in experiment [3], 98.8% (active); in experiment [4], 95.6% (active); in experiment [5], 67.9% (active); in experiment [6], 69.7% (active).

As for `CCOP(=O)(OCC)c1cccc(OP(=O)(c2cccc([N+](=O)[O-])c2)c2cccc([N+](=O)[O-])c2)c1`, the results for the inhibition in experiment [5] and in experiment [6] were -4.6% and -32.1%, respectively.

For the compound `c1cncc(-c2ccc3n2Cc2cnnn2-c2ccccc2-3)c1`, the results for the inhibition in experiment [5] and in experiment [6] were 11% and 21.8%, respectively.

As to `C[C@@H]1C[C@@H]([C@H](O)CC2CC(=O)NC(=O)C2)C(=O)[C@@H](C)C1`, the inhibition in experiment [2] is 109% (active); in experiment [3], 97.9% (active); in experiment [5] it was 48% (active); in experiment [6] it was 59.3% (active).

Take `CN(Cc1cccc(-c2cccnc2)c1)C(=O)Oc1ccc([N+](=O)[O-])cc1`: the inhibition is 2.36% in experiment [5] and 49.7% (active) in experiment [6].

As to `O=C(c1ccc(Cl)cc1)C1CCCN(Cc2cccc3ncccc23)C1` (stereo not given), the inhibition is 14.6% in experiment [5] and -6.97% in experiment [6].

For the compound `Cc1nc2cc(-c3ccc(Cl)cc3)nn2c(C)c1CCC(=O)N1CCC2(CC1)OCCO2`, the inhibition was 16.4% in experiment [5] and 70.5% (active) in experiment [6].

Turning to `COc1ccc(S(=O)(=O)N2Cc3cnnn3-c3ccccc3C2C#N)cc1` (stereo not given), the inhibition in experiment [5] is 1.55%; in experiment [6], -21%.

Consider `CCOP(=O)(OCC)C1(O)C(=O)Nc2ccc(Br)cc21` (stereo not given), for which the inhibition in experiment [5] was -7%; in experiment [6], -5.26%.

For `Nc1cccc(SC2CC(=O)N(c3ccc(Cl)cc3C(=O)c3ccccc3)C2=O)c1` (stereo not given), the inhibition in experiment [5] was 3.94%; in experiment [6], 17.3%.

Turning to `Cc1nc2cc(-c3cccc(F)c3)nn2c(C)c1CCC(=O)N1CCC2(CC1)OCCO2`, the inhibition is -18.5% in experiment [5] and 40% in experiment [6].

Turning to `COc1ccc(C(=O)C2CN(C)CC2C(=O)c2ccc(OC)cc2)cc1` (stereo not given), the activation in experiment [7] was -0.19%; in experiment [8], 0.28%.

For `FC(F)(F)c1ccccc1N1CC1c1ccncc1` (stereo not given), the inhibition is -14.4% in experiment [5] and -11.4% in experiment [6].

In the case of `COc1ccc2c3c1O[C@H]1C(=O)CC[C@H]4[C@@H](C2)N(C)CC[C@]314`, the inhibition in experiment [5] is -4.81%; in experiment [6], -28.4%.

Regarding `CC(=O)OC1CC(OC2C(O)CC(OC3C(O)CC(OC4CCC5(C)C(CCC6C5CCC5(C)C(C7=CC(=O)OC7)CCC65O)C4)OC3C)OC2C)OC(C)C1OC1OC(CO)C(O)C(O)C1O` (stereo not given), the inhibition in experiment [1] is 94.6% (active); in experiment [2], 109% (active); in experiment [3] it was 96.6% (active); in experiment [4], 92.5% (active); in experiment [5] it was 67.4% (active); in experiment [6], 54.4% (active).

Take `Cc1ccccc1CN1Cc2cnnn2-c2ccccc2C1C#N` (stereo not given): the values for the inhibition in experiment [5] and in experiment [6] were 39.8% (active) and 48.8% (active), respectively.
